# Compounds with a hit are over-represented: about 4.9% of the library has one in this group of screens.
# STAT1 blocker – STAT1 signaling inhibitors, primary screen, cell-based, HTS, luciferase reporter | NIH 3T3 STAT1-luciferase reporter, IFN-gamma, luminescence | inhibition, % at 5.5 µM | 0.35% of 200,000 active;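 active means inhibition above a set limit, the mean inhibition across all tested compounds plus 3 SD, cut at about 34% in these data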;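 further: 0% = IFN-gamma with DMSO and 100% = IFN-gamma with 300 µM nifuroxazide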
# STAT3 act – IL-6 driven STAT3 reporter potentiators, primary screen, U3A cells, luciferase, luminescence, MLSCN library | IL-6 STAT3-luciferase reporter; 100% = signal with IL-6 EC80 alone | activation (% of control), % at 5.6 µM | 0.91% of 190,000 active;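 active means activation above the screen-wide mean of compound activation plus 3 SD, cut at about 130% in these data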;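 further: 0% = background luminescence of wells with medium and substrate only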
#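 Detection: reporter luminescence signal / Assay system: STAT1-lacking human U3A cells, STAT3 luciferase reporter / Incubation: compound pre-incubation 1 h before IL-6, then 6 h stimulation at 37 °C / Control set: IL-6-only high control / Read-out: % activation relative to IL-6 control / Probe or stimulus: Interleukin-6, 33 ng/mL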
# NF-kB expr up – activators of NF-kB expression in neurons, primary screen, cell-based, HTS. human neuronal cells, NF-kB reporter expression; hits give high values. fold change at 12.5 µM. 1.6% of 190,000 active. AID 1239, 2008; in the data active means fold change above about 3.3
# APP 5'UTR act – activators of APP 5'UTR luciferase reporter, primary screen, SH-SY5Y cells; 1% of 190,000 active; activation, % at 2 µM; SH-SY5Y APP 5'UTR luciferase reporter, luminescence; zero percent = DMSO vehicle wells; AID 1276, 2008;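 active means activation above a set limit, based on mean plus 3 SD of controls, cut at about 140% in these data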
# STAT1 act – STAT1 signaling activators, primary screen, cell-based, HTS, luciferase reporter; NIH 3T3 STAT1-luciferase reporter, IFN-gamma, luminescence; 100% = IFN-gamma alone, no compound; activation (% of control), % at 5.5 µM; 2.6% of 200,000 active;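 active means activation above the screen-wide mean activation plus 3 SD, cut at about 130% in these data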;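 further: raw ratio to IFN-gamma control signal so 100% means no change and 0% no light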
# STAT3 blocker – IL-6 driven STAT3 reporter inhibitors, primary screen, U3A cells, luciferase, luminescence, MLSCN library | IL-6 STAT3-luciferase reporter; host cell line lacks STAT1 | inhibition, % at 5.5 µM | 0.89% of 190,000 active | AID 862, 2007;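 active means inhibition above the mean inhibition across all screened compounds plus 3 SD, cut at about 44% in these data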;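 further: 0% = DMSO only wells and 100% = 100 µM nifuroxazide control wells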
# * marks the source's active call; other numbers are inactive results; . = no result given.
SMILES,STAT1 blocker,STAT3 act,NF-kB expr up,APP 5'UTR act,STAT1 act,STAT3 blocker
CCN1CCN(Cc2ccc(NC(=O)Nc3ccccc3Cl)cc2)CC1,-18,89,2.5,141*,118,14
O=C(Nc1ccccc1NC(=O)c1csnn1)c1csnn1,1,101,1.1,21,98,4
CC(C)Cn1c(/C=C/c2ccccc2)nc2ccccc21,-40,98,2.1,49,136*,4
O=C(N/N=C1\CCc2ccccc21)c1ccccc1O,-4,76,3.8*,128,104,24
Cc1cccc(NC(=O)CN(C)S(=O)(=O)c2ccc(Br)cc2)n1,-1,102,1,1,101,5
CC1CCc2c(sc(NC(=O)COC(=O)c3ccc(O)cc3)c2C#N)C1 (configuration not stated),-7,111,1.3,-2,107,-4
Cc1cc(C(=O)N/N=C/c2cccc(OC(=O)c3ccco3)c2)n[nH]1,2,92,1.5,4,98,16
CC(C)(C)NC(=S)NNC(=O)c1ccc2ncccc2c1,-44,110,1,82,136*,-8
Cc1ccc(/C=C/C2=NN(C)C(=O)CC2)cc1,-24,75,4.5*,153*,123,30
CCOC(=O)c1ccc2nc(Nc3nc4ccc(F)cc4s3)sc2c1,43*,38,0.77,-7,62,73*
O=C1/C(=C/Nc2ccc3c(c2)OCO3)CCc2ccccc21,59*,21,2.2,153*,46,93*
COC(=O)C1CCN(C(=O)CSc2ccccc2)CC1,-4,106,1.2,-10,103,-7
CCOc1cc(/C=N/NC(=O)C(=O)Nc2cc(Cl)ccc2C)ccc1O,-6,94,0.87,0,102,12
CC(=O)c1c(C)[nH]c(C(=O)COC(=O)CCCOc2ccccc2)c1C,4,97,1.1,0,96,9
Cc1ccccc1S(=O)(=O)Nc1nc2ccccc2nc1Cl,-7,108,0.98,15,105,-9
COc1cc(/C=N/N(C)c2ccccc2)ccc1O,-44,112,10*,179*,140*,-9
C[C@@H](C(=O)N1CCNCC1)n1cc(CCCN=C(N)N)nn1,0,.,1,4,102,.
CSCCC(NC(=O)c1cccc(S(=O)(=O)N2CCOCC2)c1)C(=O)Nc1cccc(C)c1 (configuration not stated),-1,104,0.89,7,101,-8
CCOC(=O)C1(Cc2cccc(OC)c2)CCCN(Cc2cc(C(C)C)n[nH]2)C1 (configuration not stated),3,107,0.89,-7,96,-3
CCC(=O)Oc1ccc(C(=O)Nc2ccc([N+](=O)[O-])cc2)cc1,-39,107,1.2,44,134*,0
CC(=O)c1c(C)[nH]c(C(=O)NCCC2=CCCCC2)c1C,-37,89,3.5*,93,134*,14
COc1ccc(C2N=C(N)N=C(N)N2c2ccccc2OC)cc1OC (configuration not stated),8,110,1.4,-1,93,-9
c1ccc2c(NCCCN3CCOCC3)c3ccccc3nc2c1,-88,215*,3.1,-63,180*,-127
O=P(COCCCCCOCP(=O)(c1ccccc1)c1ccccc1)(c1ccccc1)c1ccccc1,17,100,0.66,-2,83,11
Cc1ccc(/C=N/c2sc3c(c2C(N)=O)CCCC3)o1,-53,100,2,92,146*,5
SMILES,STAT1 blocker,STAT3 act,NF-kB expr up,APP 5'UTR act,STAT1 act,STAT3 blocker
CCCC/C(C)=N/NC(=O)c1cn(-c2ccccc2)nc1-c1ccccc1,-4,102,0.89,-6,104,-4
COc1ccc(C(=O)/C(C#N)=N/Nc2ccc([N+](=O)[O-])cc2)cc1,37*,54,0.59,-92,64,59*
COc1cc2c(cc1NC(=O)c1ccccc1F)CCCC2,-42,129,2.5,74,138*,-33
CN1C(=O)SC(Nc2cccc3ccccc23)C1=O (configuration not stated),-2,99,1.2,5,99,5
Cc1nc(COC(=O)c2ccc(CO)cc2)cs1,-8,104,1.1,8,107,-2
N#C/C(=C/c1ccc(N2CCOCC2)o1)c1nc2ccccc2[nH]1,-53,68,2.8,158*,149*,40
ONC(=Nc1ccc(Cl)cc1)c1ccccc1,1,109,1.1,.,99,-6
CCOC(=O)NS(=O)(=O)c1ccc(CCNC(=O)c2cc(C)on2)cc1,-7,101,1.1,-5,106,2
COc1ccc(N(C)C(=O)Nc2ccc3nsnc3c2)cc1,11,97,1.3,18,89,8
Clc1ccc(SCc2cn3ccccc3n2)cc1,-37,95,3,95,133*,7
O=C(Nc1ccc2c3c(cccc13)CC2)c1ccco1,-12,99,1.6,11,111,6
O=C(/C=C/c1ccc2c(c1)OCO2)c1ccc[nH]1,-21,107,1.4,188*,118,-9
CN(C)c1ccc(NC(=O)COC(=O)Cn2nnc3ccccc32)cc1,3,90,1.7,-4,98,7
Oc1ccc(N=Cc2ccc(OCc3ccccc3)cc2)cc1,-44,103,3.2,33,142*,-2
Cc1ccc(SCc2cc(-c3ccc(Cl)cc3)no2)cc1,-2,101,1.2,.,102,5
COc1cc2ncnc(NCc3ccc(C)cc3)c2cc1OC,7,99,0.99,-1,94,7
Cc1cccc(NC(=O)CSC2=NN3CCCC(=O)N=C3S2)c1C,1,.,2.9,-7,98,.
COC(=O)c1ccc(CO/N=C2\CCCc3nonc32)cc1,-46,99,1.2,17,139*,7
CCN(CC)S(=O)(=O)c1cccc(NC(=O)COc2ncnc3sccc23)c1,1,93,1,-3,99,11
Cc1ccc2c(Cl)c(C(=O)Nc3cccnc3)sc2c1,-25,104,2.8,169*,122,-6
CN1N=C(C(=O)Nc2ccc3c(c2)CCC3)CCC1=O,-35,91,1.7,24,132*,13
Cc1csc(NC(=O)/C=C/c2ccco2)n1,-52,92,2.8,88,147*,9
CCCCC(CC)c1nnc(NC(=O)c2cccs2)s1 (configuration not stated),3,94,1.3,9,96,9
O=C(O)CC/C(=C\c1ccccc1[N+](=O)[O-])c1nc2ccccc2s1,-3,107,1.1,20,103,-8
COc1ccc(/C=C/C(=O)c2c(O)cc(C)oc2=O)c(OC)c1,-42,123,4.1*,53,138*,-28

# Assay outcomes from PubChem.
